Results from paper PMC6939458 (Cancer cell, 2019).

Columns and labels:
MYC [1] = test: Western blot of MYC protein level, stability and phosphorylation in cells; assay type: cell-based, human
Outline: (§1)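 PC3 cells, or PC3 stably expressing Flag-MYC, Flag-MYCT58A or Flag-MYCS62A (lentiviral, 1.5 μg/ml puromycin selection), were used. For stability, cells were pretreated 3 hr with compound or DMSO, then given cycloheximide and harvested at time points. MYC, pT58, pS62, GSK3β and pGSK3β S9 were detected by western blot over a time course. Band intensities were densitometrically quantified.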

MYC [2] = target: MYC (Homo sapiens, UniProt P01106, T73A); test: as above; assay type: cell-based; settings: 6 μM, PC3 cells expressing Flag-MYCT58A
Outline: as §1

MYC353–439 = MYC353–439 (Homo sapiens, UniProt P01106); test: Fluorescence polarization competition assay against 10074-G5; assay type: binding
MYC [3] = target: MYC (Homo sapiens, UniProt P01106); test: Cellular thermal shift assay; assay type: cell-based
Outline: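 PC3 cells (70–80% confluent; also PC3 stably expressing Flag-MYCT58A, puromycin 1.5 μg/ml selected) treated with test compound or DMSO for 30 min. Cells washed, resuspended in PBS with protease/phosphatase inhibitors plus the same compound dose, split into 7–10 aliquots (~1 million cells each), heated 2 min at graded temperatures, then 3 min room temperature. Lysates boiled 5 min at 90 °C; MYC quantified by Western blot densitometry to build melt curves.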

[4] = tested on: MYC target gene expression; test: RNA-seq and RT-qPCR gene expression; assay type: cell-based, human
Outline: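 MYCT58A cells were PC3 transduced with Flag-MYCT58A lentivirus and selected with 1.5 μg/ml puromycin. RT-qPCR used human MYC and 18S rRNA primers. For RNA-seq, PC3 cells were treated for 24 hr in triplicate and RNA was extracted after a PBS wash.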

[5] = Maximum tolerated dose / acute toxicity in mice; assay type: in vivo; settings: 361-treated mice
[6] = tested on: MYC-dependent cancer cells; test: Cell viability, MYC-dependent cancer cells; assay type: cell-based; settings: MycCaP, LNCaP, PC3, MV4–11, HL-60, P493–6, SK-N-B2; 5 days
Outline: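 Cells were seeded at 1000 to 5000 per well in 96-well plates, depending on cell type. Viable cells were counted, or MTS absorbance was read at 490 nm, 2 to 7 days after treatment. MycCaP, PC3, LNCaP and P493–6 were grown in RPMI1640, SK-N-BE(2) in F12 and MV411 in IMDM, each with 10% heat-inactivated FBS and 1% penicillin-streptomycin.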

MycCaP cells = test: Caspase-3 and immunogenic cell death assays in MycCaP cells; assay type: cell-based, mouse
Outline: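 MycCaP cells exposed to 4 μM test compound for 72 hr; supernatants collected. Secreted ATP read by bioluminescent kit and HMGB1 by ELISA, with cell counts taken for quantification. Surface calreticulin: cells stained with rabbit anti-calreticulin (1:1000, 60 min), then Alexa Fluor 488 anti-rabbit (1 μg/ml), read by flow cytometry.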

[7] = tested on: Rat1 fibroblasts (HO15.19, TGR.1); test: Cell viability, Rat1 fibroblasts; assay type: cell-based, rat; settings: HO15.19 vs TGR.1
Outline: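 Myc-knockout HO15.19 and wild-type TGR.1 Rat-1 fibroblasts were kept in DMEM with 10% calf serum. They were seeded in 48-well plates at 1000 per well (HO15.19) or 3000 per well (TGR.1). After 2 to 7 days of treatment, viable cells were counted or MTS absorbance was read at 490 nm.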

[8] = tested on: human prostate cancer patient derived xenografts; test: Prostate cancer PDX model; assay type: in vivo, mouse; settings: 55 mg/kg/day, 3 consecutive days a week for 2 weeks
Outline: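 Minced fragments (~10 mm²) of prostate PDX TM00298 were implanted into the flanks of male NSG mice. Once grafts were measurable, test compound was given i.p. at 55 mg/kg/day on 3 consecutive days a week for two weeks. Tumour growth was expressed as percentage, n = 9 or 10 grafts.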

[9] = tested on: MycCaP organoids and FVB mouse prostate organoids; test: Prostate organoid culture; assay type: cell-based; settings: 4 days treatment
Outline: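 Prostate lobes from 8–10-week-old FVB males were minced and digested with collagenase in RPMI1640/10% FBS for 2 hr at 37 °C. Trypsin and DNase I followed, then a 40 μm strainer. Cells were plated on ultra-low-attachment plates: 5,000 normal cells or 1000 MycCaP cells per 100 μl, with media added at day 4. Organoids formed by day 7 (normal) or day 4 (MycCaP). They were pelleted, resuspended in media with compound or DMSO, and imaged in bright field 4 days after treatment.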

GSK3β-mediated MYC pT58 = GSK3β-mediated MYC pT58 (Homo sapiens, UniProt P01106); test: In vitro kinase assay; assay type: biochemical; settings: 6 μM
Outline: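 Phosphorylation reactions were run in kinase buffer (25 mM Tris-HCl pH 7.5, 5 mM β-glycerophosphate, 2 mM DTT, 0.1 mM sodium vanadate, 10 mM MgCl₂) at room temperature for 2 hr in total.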

[10] = tested on: phosphatase inhibition screening panel; test: Phosphatase inhibition screening panel; assay type: biochemical; settings: 10-dose 3-fold serial dilutions starting at 100 μM
Outline: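 Run in 10-dose IC₅₀ mode, each compound tested singly, with a PTP1B inhibitor as control compound.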

MycCaP tumor allografts = test: MycCaP allograft/xenograft mouse model; assay type: in vivo
Outline: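 Male FVB (allograft) or NSG (xenograft) mice, 6–8 weeks, ~25 g, acclimated >4 days. Injected s.c. in flanks with 1 × 10⁶ MycCaP E-box-luciferase cells in 100 μl Matrigel. Tumors followed by caliper ((length × width × width)/2) and by bioluminescent imaging after i.p. substrate injection. Body weight recorded. Tumor tissue assessed by H&E and immunofluorescence for Ki67, MYC pT58 and PD-L1.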

MYC/MAX/DNA complex = MYC/MAX/DNA complex (Homo sapiens, UniProt P01106); test: EMSA, MYC/MAX/DNA complex formation; assay type: biochemical
[11] = MycCaP E-box-Luc allografts, i.p.
[12] = MycCaP tumor tissue after treatment
[13] = MycCaP tumors post-361 treatment

Sequence of MYC (Homo sapiens, UniProt P01106) (P01106 16-454): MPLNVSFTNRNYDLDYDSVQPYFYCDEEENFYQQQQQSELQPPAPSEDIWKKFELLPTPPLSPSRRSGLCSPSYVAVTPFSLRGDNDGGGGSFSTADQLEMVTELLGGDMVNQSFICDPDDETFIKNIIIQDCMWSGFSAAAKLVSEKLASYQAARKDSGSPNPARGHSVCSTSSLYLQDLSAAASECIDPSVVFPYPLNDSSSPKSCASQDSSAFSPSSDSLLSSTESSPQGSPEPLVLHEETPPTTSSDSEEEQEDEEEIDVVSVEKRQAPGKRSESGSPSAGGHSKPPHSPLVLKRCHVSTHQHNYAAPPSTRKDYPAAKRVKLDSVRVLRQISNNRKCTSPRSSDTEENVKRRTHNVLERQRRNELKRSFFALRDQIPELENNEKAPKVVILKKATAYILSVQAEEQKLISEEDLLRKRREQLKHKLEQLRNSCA
Sequence of MYC/MAX/DNA complex (P01106 368-454, one chain of several): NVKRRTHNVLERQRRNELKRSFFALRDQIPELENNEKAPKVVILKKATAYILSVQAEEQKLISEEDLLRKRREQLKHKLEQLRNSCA
Sequence of GSK3β-mediated MYC pT58 (P01106 16-454): as the sequence (P01106 16-454) above
Sequence of MYC (Homo sapiens, UniProt P01106, T73A) (P01106 16-454 T73A): as the sequence (P01106 16-454) above, with T58A counted along it
Sequence of MYC353–439 (P01106 368-454): as the sequence (P01106 368-454, one chain of several) above

## Cn1nc(C(F)(F)F)cc1-c1ccc(OCc2ccc(Cl)cc2)c(-c2cc(C(F)(F)F)cc(C(F)(F)F)c2)c1O [Compound 361, 6-((4-chlorobenzyl)oxy)-3-(1-methyl-3-(trifluoromethyl)-1H-pyrazol-5-yl)-3’,5’-bis(trifluoromethyl)-[1,1’-biphenyl]-2-ol]
MYC [1]
  phosphorylation of β-Catenin at S33/37/T41: did not affect
MYC [1]; 6 μM, PC3 cells
  MYC T58 and S62 phosphorylation: selectively increased T58 but not S62 phosphorylation
MYC [1]; PC3 cells
  regulatory GSK3β S9 phosphorylation: did not affect
MYC [1]; multiple cell lines expressing MYC and MYCN
  MYC, MYCN and MAX protein levels: reduction in MYC and MYCN, but not MAX, protein levels
MYC [2]
  degradation of MYCT58A mutant: not readily degraded
MYC353–439
  Kd: 3.2 µM
MYC [3]; 6 μM, MYCT58A-expressing PC3 cells
  interaction with MYCT58A by CETSA: can interact
MYC [3]; PC3 cells, 30 min, 361 4–10 μM, G5 15–60 μM, 360 6 μM
  thermal stability of MYC protein (CETSA): significant thermal destabilization
[4]
  MYC mRNA levels: not altered
[4]; 6 μM, 24 hr, MYCT58A-expressing cells
  expression of MYC target genes CDC25A and MYB: potently suppressed
[4]; 6 μM, 24 hr, RNA-seq
  MYC target gene expression (GSEA, six gene sets): significantly down regulated in all gene sets
[5]
  histopathological analysis of major organs: suppression of the splenic white pulp and hepatocyte hypertrophy
[6]
  IC50s, cell viability: low micromolar
MycCaP cells; 4 μM, 72 hr
  markers of immunogenic cell death: significant upregulation of cell surface calreticulin expression, and release of HMGB1 and ATP
MycCaP cells; 6 μM
  cancer cell death, caspase-3: induces cancer cell death with activated caspase-3 expression
[7]
  sensitivity of Myc knockout versus wild-type fibroblasts: more resistant
[8]
  anti-tumor efficacy: confirmed 361 anti-tumor efficacy
[9]
  sensitivity of MycCaP versus normal prostate organoids: more sensitive
GSK3β-mediated MYC pT58
  pT58 levels in in vitro kinase assay: significantly increased pT58 levels
[10]
  phosphatase inhibition screening panel result: negative
MycCaP tumor allografts; 50 mg/kg/day for 4 days
  tumor inhibitory effect, FVB versus NSG mice: stronger tumor inhibitory effect in immunocompetent FVB mice
MycCaP tumor allografts; 50 mg/kg/day, 2 days on/2 days off for 2 rounds
  tumor immune cells by flow cytometry: an increase in CD3^+CD4^+ and CD3^+CD8^+ T cells, IFNγ-expressing CD4^+ and CD8^+ T cells, TNFα-expressing CD8^+ cells, dendritic cells and NK cells
MycCaP tumor allografts; 70 mg/kg/day
  body weight: without additional loss in mouse body weight
MycCaP tumor allografts; 100 mg/kg/day, average
  body weight loss: 10%
MycCaP tumor allografts; 361 50 mg/kg/day 2 days then anti-PD1 100 μg/d 2 days, 4 cycles
  tumor growth, combination with anti-PD1: synergistic suppression of tumor growth
MycCaP tumor allografts; FVB mice, established MycCaP allografts, 100 mg/kg/day
  tumor growth: induced tumor regression
MycCaP tumor allografts; [11]
  E-box luciferase activity in vivo: significantly reduced
  tumor size, rapid in vivo screen: significantly reduced
MycCaP tumor allografts; [12]
  Ki67 proliferation marker in tumor tissues: decreased
  MYC pT58 level in tumor tissues: increased
MycCaP tumor allografts; [13]
  PD-L1 expression on tumor cells: upregulation of PD-L1 expression
  tumor infiltration of CD3+ T cells: enhanced tumor infiltration of CD3^+ T cells
MycCaP tumor allografts; combination study dose, 50 mg/kg/day 2 days on/off
  tolerability: well-tolerated
MycCaP tumor allografts; treatment re-started at 70 mg/kg/day
  tumor growth: effective in controlling tumor growth
MYC/MAX/DNA complex; EMSA
  disruption of MYC/MAX/DNA complex formation: impaired
MYC/MAX/DNA complex; EMSA and cell viability assays
  activity in vitro: active
